Test results: ChEMBL document CHEMBL1135454, “SAR and X-ray. A new approach combining fragment-based screening and rational drug design: application to the discovery of nanomolar inhibitors of Src SH2” (J Med Chem, 2002); call rule not given here
pIC50: −log10 of the molar value.

Key:
[1] = biological target: T1, Proto-oncogene tyrosine-protein kinase Src (Homo sapiens, UniProt P12931); test: Binding affinity for Src SH2 domain in scintillation proximity binding assay (SPA) - inactive
[2] = biological target: T1, Proto-oncogene tyrosine-protein kinase Src; test: Binding affinity for Src SH2 domain in scintillation proximity binding assay (SPA)
[3] = biological target: T1, Proto-oncogene tyrosine-protein kinase Src; test: Binding affinity towards Src protein tyrosine kinase SH2 domain using surface plasmon resonance (SPR) assay
[4] = biological target: T1, Proto-oncogene tyrosine-protein kinase Src; test: (§1) Binding affinity for Src protein tyrosine kinase SH2 domain using surface plasmon resonance (SPR) assay
[5] = biological target: T1, Proto-oncogene tyrosine-protein kinase Src; test: Binding affinity for Src protein tyrosine kinase SH2 domain using scintillation proximity binding assay (SPA)
[6] = biological target: T1, Proto-oncogene tyrosine-protein kinase Src; test: as §1; remark: listed apart in the source
Summary of the method: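 Surface plasmon resonance with human Src SH2 domain (aa 145–251), E. coli-expressed and purified by cation exchange and gel filtration. Ligands compete for binding; IC50 reported.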

[7] = biological target: T1, Proto-oncogene tyrosine-protein kinase Src; test: Binding affinity towards Src protein tyrosine kinase SH2 domain using scintillation proximity binding assay (SPA)
[8] = biological target: T1, Proto-oncogene tyrosine-protein kinase Src; test: Binding affinity towards Src protein tyrosine kinase SH2 domain protein using scintillation proximity binding assay (SPA)

T1 sequence (P12931 2-536 limits assumed): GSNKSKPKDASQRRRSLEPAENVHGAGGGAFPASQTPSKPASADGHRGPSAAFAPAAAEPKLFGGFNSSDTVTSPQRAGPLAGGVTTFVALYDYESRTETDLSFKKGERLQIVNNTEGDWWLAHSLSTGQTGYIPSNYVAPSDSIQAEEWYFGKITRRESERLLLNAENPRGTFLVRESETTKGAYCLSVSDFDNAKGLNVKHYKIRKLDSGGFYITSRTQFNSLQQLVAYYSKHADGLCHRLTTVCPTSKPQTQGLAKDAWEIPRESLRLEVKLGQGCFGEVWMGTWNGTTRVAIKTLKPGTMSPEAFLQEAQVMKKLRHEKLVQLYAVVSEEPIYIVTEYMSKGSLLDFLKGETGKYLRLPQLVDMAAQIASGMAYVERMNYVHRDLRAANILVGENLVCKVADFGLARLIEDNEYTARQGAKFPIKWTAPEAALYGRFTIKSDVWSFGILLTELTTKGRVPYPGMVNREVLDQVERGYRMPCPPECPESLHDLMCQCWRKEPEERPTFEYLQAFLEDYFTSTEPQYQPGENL

Structure (SMILES): CCC(C(N)=O)(C(=O)O)c1ccccc1 (stereo not drawn) [PHENYLETHYLMALONAMIDE -]
- IC50 [1]: Not Active

Structure (SMILES): O=C(O)CC(CC(=O)O)c1ccccc1
- IC50 [1]: Not Active

Structure (SMILES): CC(CC(=O)O)(CC(=O)O)c1ccccc1
- IC50 [1]: Not Active

Structure (SMILES): Cc1cc(C=O)c(OP(=O)(O)O)c(C=O)c1
- pIC50 [2]: 4.41

Structure (SMILES): COC(=O)c1cc(C[C@@H](NC(C)=O)C(=O)N[C@H]2CCCCN(Cc3ccc(-c4ccccc4)cc3)C2=O)ccc1C(C(=O)O)C(=O)O
- pIC50 [3]: 8.15

Structure (SMILES): CC[C@H](C)[C@H](NC(=O)[C@H](CCC(=O)O)NC(=O)[C@H](CCC(=O)O)NC(=O)[C@H](Cc1ccc(OP(=O)(O)O)cc1)NC(C)=O)C(N)=O
- pIC50 [4]: 9.00
- pIC50 [2]: 6.82

Structure (SMILES): O=C(O)CC(C(=O)O)c1ccccc1 (stereo not drawn)
- IC50 [1]: Not Active

Structure (SMILES): O=P(O)(O)Oc1ccccc1 [PHENYL DIHYDROGEN PHOSPHATE]
- pIC50 [4]: 2.30
- pIC50 [5]: 3.52

Structure (SMILES): O=Cc1ccccc1OP(=O)(O)O
- pIC50 [4]: 3.52
- pIC50 [2]: 4.10

Structure (SMILES): O=Cc1cccc(OP(=O)(O)O)c1
- pIC50 [4]: 2.68
- pIC50 [2]: 3.22

Structure (SMILES): Cc1cc(C=O)cc(C)c1OP(=O)(O)O
- pIC50 [6]: 2.30

Structure (SMILES): COc1cccc(C=O)c1OP(=O)(O)O
- pIC50 [5]: 4.02

Structure (SMILES): O=C(O)C(c1ccccc1)S(=O)(=O)O (stereo not drawn)
- pIC50 [7]: 3.72

Structure (SMILES): Cc1ccc(C(C(=O)O)C(=O)O)c(COC=O)c1
- pIC50 [7]: 4.00

Structure (SMILES): O=S(=O)(O)C(O)c1ccccc1 (stereo not drawn)
- IC50 [1]: Not Active

Structure (SMILES): O=C(O)CC(CC(=O)O)(c1ccccc1)c1ccccc1
- IC50 [1]: Not Active

Structure (SMILES): Cc1ccc(CC(=O)O)c(C=O)c1
- pIC50 [2]: 3.41

Structure (SMILES): COC(=O)c1cc(C[C@H](NC(C)=O)C(=O)N[C@H]2CCCCN(Cc3ccc(-c4ccccc4)cc3)C2=O)ccc1C(C(=O)O)C(=O)O
- pIC50 [3]: 6.25

Structure (SMILES): O=C(O)C(c1ccc(O)cc1)S(=O)(=O)O (stereo not drawn)
- pIC50 [8]: 3.72
